High-throughput results: PubChem BioAssay, several laboratories
GRIN3A LBD mod – modulators (binders) of human NR3A ligand-binding domain; AID 1259313; NR3A LBD differential scanning fluorimetry, Tm shift; 0% = protein alone, 100% = glycine-bound protein; Tm shift relative to glycine control, % at 25 µM; 2.5% of 340,000 active;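 active means melting temperature shift of at least 10% of the positive control shift, at one fixed dose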
MPTP block – blocks calcium-induced mitochondrial swelling | isolated mouse mitochondria, Ca2+ swelling absorbance, 30 min | inhibition, % at 10 µM | 1.4% of 360,000 active;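 active means inhibition of 50% or more, scaled per plate between neutral and stimulator controls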;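 further: 0% = DMSO wells given calcium and 100% = 1 mM EGTA wells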
MT1-MMP act inh – inhibitors of human MT1-MMP activation. P50281. HT1080 RFP-PRO-GFP cells, GFP/RFP ratio fluorescence, overnight; percent of plate control window, DMSO zero. GFP/RFP ratio change, % at 20 µM. 0.061% of 360,000 active;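 active means GFP/RFP ratio change of at least 30% with cell ATP level not reduced by more than half and red fluorescence within 50% of control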
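Assay system: HT1080 RFP-PRO-GFP cells | Dosing: 20 µM single dose, 1% DMSO | Incubation: Cells overnight before dosing, compound overnight, 37 °C, 5% CO2 | Evaluation: GFP/RFP fluorescence ratio | Control set: DMSO-only wells and HT1080 RFP-L50D-GFP cell wells as references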
ADAM10 inh – inhibitors of human ADAM10; O14672; 0.62% of 370,000 active; inhibition, % at 7 µM; recombinant ADAM10, EDANS/DABCYL FRET peptide cleavage, 3 h; AID 720582;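 active means inhibition above a per-campaign cutoff equal to the mean of compounds falling between control-based bounds plus 3 SD, cut at about 20% in these data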;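 further: 0% = DMSO wells while the 100% control is not disclosed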
ADAM17 inh – inhibitors of human ADAM17 | P78536 | AID 720648 | inhibition, % at 6.95 µM | recombinant ADAM17, EDANS/DABCYL FRET peptide cleavage | 0.83% of 370,000 active;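 active means inhibition above the mean of compounds lying between control limits plus 3 SD, set per campaign, cut at about 8.5% in these data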;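 further: 0% = DMSO-only wells as the low control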
SKN-1 block – C. elegans SKN-1 inhibition; 0.49% of 360,000 active; inhibition, % at 21.8 µM; C. elegans VP596 Pgst-4::GFP/RFP ratio, acrylamide-induced, 24 h;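 active means interference check ratio from 0.5 to 1.5 plus GFP to RFP signal ratio inhibition reaching or exceeding a fixed threshold, cut at about 30% in these data, passing the limit was not always enough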
ADAM10 counter – inhibits human ADAM10 in ADAM17 exosite counter-screen; 47% of 2,900 active; AID 743256; inhibition, % at 6.95 µM; recombinant ADAM10, EDANS/DABCYL FRET peptide cleavage, 3 h; shares compounds with ADAM17 inh;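 active means mean inhibition over the triplicate runs exceeds the activity threshold set in the earlier primary screen, cut at about 20% in these data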;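 further: 0% = DMSO wells and 100% = marimastat wells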
ADAM17 confirm – human ADAM17 inhibition, confirmation | shares compounds with ADAM17 inh | recombinant ADAM17, EDANS/DABCYL QFRET peptide cleavage | inhibition, % at 6.95 µM | 65% of 2,900 active;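 active means mean inhibition across replicates above the hit cutoff set in the primary screen, cut at about 8.5% in these data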;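 further: 0% = DMSO wells and 100% = marimastat wells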
An asterisk follows results filed as active; / = no result given. This is a sample that favours compounds with a hit; in the whole collection about 4.7% have one here.

SMILES	GRIN3A LBD mod	MPTP block	MT1-MMP act inh	ADAM10 inh	ADAM17 inh	SKN-1 block	ADAM10 counter	ADAM17 confirm
COC(=O)C1=C(c2ccc(OC(F)(F)F)cc2)C[C@@H]2CC[C@H]1N2C(=O)NCc1cc(C)oc1C(F)(F)F	-3	1	-8	19	11*	-1	29*	15*
CCC(c1nnnn1Cc1ccccc1)N1CCC2(CC1)C(=O)NCN2c1ccccc1 (configuration not stated)	/	0	-1	2	10*	-4	18	12*
C#CC1(O)C=CC2C3CCC4=CC(=O)CCC4C3CCC21CC (configuration not stated)	-3	1	-2	4	-1	15	/	/
CC(OC(=O)c1cn(C)c2ccccc12)C(=O)N(C)c1ccccc1 (configuration not stated)	-2	-2	3	10	2	-20	/	/
OC(CC#CCN1CCCCCC1)(c1ccccc1)C1CCCC1 (configuration not stated)	2	34	-1	3	-1	-3	/	/
Cc1ccc(CN2C3CCCC2CC(NC(=O)Nc2cccc(F)c2)C3)cc1 (configuration not stated)	-7	0	4	3	0	9	/	/
O=c1[nH]c(=O)n(Cc2ccco2)c(O)c1C=NCc1ccc2c(c1)OCO2	-1	0	-2	-51	9.3*	0	10	4
O=C(NN=Cc1ccc(N(CCCl)CCCl)cc1)C(=O)c1c[nH]c2ccccc12	8	2	-5	11	15*	-2	11	13*
Oc1ccc(Cl)cc1Cc1ccccc1	-7	8	-1	0	8.7*	-10	18	7
COC(=O)C1=C(c2ccc(OC(F)(F)F)cc2)C[C@@H]2CC[C@H]1N2C(=O)NCc1cccc2ccccc12	0	0	1	30*	8.7*	23	21*	10*
COC(=O)C1=C(c2ccc(OC(F)(F)F)cc2)C[C@@H]2CC[C@H]1N2C(=O)NCCNC(C)=O	0	-1	-1	3	3	17	/	/
COC1=CC=C2[C@H]3Cc4ccc(OC)c5c4[C@@]2(CCN3C)[C@H]1O5	-2	0	-14	1	-5	19	/	/
CCc1ccc(-n2c(O)c(/C=N/N3CCCCC3c3cccnc3)c(=O)[nH]c2=O)cc1 (configuration not stated)	0	0	-4	-6	5	-7	/	/
O=P(NS(=O)(=O)c1ccccc1)(Oc1ccccc1)Oc1ccccc1	4	0	9	2	8.7*	6	-2	2
COc1cc2c(cc1OC)-c1c(OC)c(OC)cc3c1C(C2)N(C)CC3 (configuration not stated)	-2	1	9	-51	-13	12	/	/
O=C1NCN(c2ccccc2)C12CCN(C(CCc1ccccc1)c1nnnn1C1CCCC1)CC2 (configuration not stated)	/	2	-1	8	8.8*	22	9	9.4*
COc1ccc(OCC(=O)Nc2ccc(Cl)cc2C(=O)c2ccccc2)cc1	3	1	/	12	9.1*	-20	-3	-1
COC(=O)C1=C(c2ccc(OCc3ccccc3)cc2)C[C@@H]2CC[C@H]1N2C(=O)NCc1ccc2[nH]ccc2c1	/	0	-5	-6	4	0	/	/
O=C1NC(=O)C2(Cc3ccccc3N3CCCC32)C(=O)N1c1ccc(Cl)cc1 (configuration not stated)	-5	/	/	-17	-4	/	/	/
O=C(CNC(=O)OCc1ccccc1)NCC(=O)Nc1ccc(Br)cc1C(=O)c1ccccc1	0	-1	0	-9	-3	-12	/	/
COc1ccccc1OCCCn1cc(C(C)=O)c2ccccc21	0	22	3	5	10*	-10	-3	4
CC1([N+](=O)[O-])COP(=O)(Nc2cccc(Cl)c2)OC1 (configuration not stated)	0	-1	-1	-1	-5	22	/	/
